Laboratory results as given in PMC5114172 (Journal of applied toxicology : JAT, 2016).

How the values were obtained:
[1] = test system: NK cells; assay: Cell viability, trypan blue exclusion; format: cell-based, human; conditions: for Percent Viable Cells: 6 day
[2] = test system: PBMCs plus Granulocytes; assay: IL-1β secretion assay; format: cell-based, human; conditions: for Interleukin 1 beta secreted: PBMCs plus Granulocytes
Summary of the method: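 NK cells, MD-PBMCs, PBMCs or granulocytes (1.5 million/mL) or PBMC+granulocytes (0.75 million/mL each), per donor, exposed 24 h, 48 h or 6 days to 0.05–5 μM test compound diluted from DMSO stock, with DMSO controls. Supernatants kept at −70 °C. IL-1β by sandwich ELISA: HRP detection antibody, acid-stopped substrate, A450 against standards. Detection limit 3 pg/mL; triplicates; ANOVA then t test versus control, p<0.05.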

In the case of CCC[CH2][Sn][CH2]CCC [DBT, Dibutyltin], the reductions in viability ([1]; 48 h, 2.5 and 5 μM DBT) is reported as “around 35%”, the “Percent Viable Cells” value ([1]; 0.05 μM DBT) is reported as 75±8% and the “Percent Viable Cells” value ([1]; 0.1 μM DBT) is reported as 78±7%. For the same compound, the “Percent Viable Cells” value ([1]; 0.25 μM DBT) was 74±9%, the “Percent Viable Cells” value ([1]; 0.5 μM DBT) was 68±9% and the “Percent Viable Cells” value ([1]; 1 μM DBT) was 69±3%. The “Percent Viable Cells” value ([1]; 2.5 μM DBT) was 58±7%, the “Percent Viable Cells” value ([1]; 5 μM DBT) was 49±19% and the “change in viability compared to the control” value ([1]; 6 days, 0.05–1 μM DBT) was “no change”. The “Interleukin 1 beta secreted” value ([2]; donor F148, 24 h, 0.05 μM DBT) was 4217 ± 397 pg/mL, the “Interleukin 1 beta secreted” value ([2]; donor F148, 24 h, 0.1 μM DBT) was 3060 ± 191 pg/mL and the “Interleukin 1 beta secreted” value ([2]; donor F148, 24 h, 0.25 μM DBT) was 3344 ± 212 pg/mL. For the same compound, the “Interleukin 1 beta secreted” value ([2]; donor F148, 24 h, 0.5 μM DBT) was 7275 ± 2061 pg/mL, the “Interleukin 1 beta secreted” value ([2]; donor F148, 24 h, 1 μM DBT) was 2011 ± 148 pg/mL and the “Interleukin 1 beta secreted” value ([2]; donor F148, 24 h, 2.5 μM DBT) was 736 ± 552 pg/mL. The “Interleukin 1 beta secreted” value ([2]; donor F148, 24 h, 5 μM DBT) was 197 ± 78 pg/mL, the “Interleukin 1 beta secreted” value ([2]; donor F148, 48 h, 0.05 μM DBT) was 646 ± 25 pg/mL and the “Interleukin 1 beta secreted” value ([2]; donor F148, 48 h, 0.1 μM DBT) was 864 ± 11 pg/mL. For the same compound, the “Interleukin 1 beta secreted” value ([2]; donor F148, 48 h, 0.25 μM DBT) was 1017 ± 76 pg/mL, the “Interleukin 1 beta secreted” value ([2]; donor F148, 48 h, 0.5 μM DBT) was 1191 ± 200 pg/mL and the “Interleukin 1 beta secreted” value ([2]; donor F148, 48 h, 1 μM DBT) was 491 ± 26 pg/mL. For the same compound, the “Interleukin 1 beta secreted” value ([2]; donor F148, 6 day, 0.5 μM DBT) was 3 ± 1 pg/mL, the “Interleukin 1 beta secreted” value ([2]; donor F154, 24 h, 0.05 μM DBT) was 1364 ± 181 pg/mL and the “Interleukin 1 beta secreted” value ([2]; donor F154, 24 h, 0.1 μM DBT) was 1059 ± 141 pg/mL. For the same compound, the “Interleukin 1 beta secreted” value ([2]; donor F154, 24 h, 0.25 μM DBT) was 835 ± 38 pg/mL, the “Interleukin 1 beta secreted” value ([2]; donor F154, 24 h, 0.5 μM DBT) was 538 ± 33 pg/mL and the “Interleukin 1 beta secreted” value ([2]; donor F154, 24 h, 1 μM DBT) was 386 ± 157 pg/mL. The “Interleukin 1 beta secreted” value ([2]; donor F154, 48 h, 0.05 μM DBT) was 358 ± 88 pg/mL, the “Interleukin 1 beta secreted” value ([2]; donor F154, 48 h, 0.1 μM DBT) was 346 ± 40 pg/mL and the “Interleukin 1 beta secreted” value ([2]; donor F154, 48 h, 0.25 μM DBT) was 372 ± 47 pg/mL. The “Interleukin 1 beta secreted” value ([2]; donor F154, 48 h, 0.5 μM DBT) was 372 ± 24 pg/mL, the “Interleukin 1 beta secreted” value ([2]; donor F154, 48 h, 1 μM DBT) was 322 ± 11 pg/mL and the “Interleukin 1 beta secreted” value ([2]; donor F154, 48 h, 2.5 μM DBT) was 321 ± 35 pg/mL. For the same compound, the “Interleukin 1 beta secreted” value ([2]; donor F154, 48 h, 5 μM DBT) was 321 ± 20 pg/mL, the “Interleukin 1 beta secreted” value ([2]; donor F154, 6 day, 0.05 μM DBT) was 65 ± 34 pg/mL and the “Interleukin 1 beta secreted” value ([2]; donor F154, 6 day, 0.1 μM DBT) was 31 ± 16 pg/mL. The “Interleukin 1 beta secreted” value ([2]; donor F154, 6 day, 0.25 μM DBT) was 8 ± 1 pg/mL, the “Interleukin 1 beta secreted” value ([2]; donor F154, 6 day, 0.5 μM DBT) was 11 ± 0 pg/mL and the “Interleukin 1 beta secreted” value ([2]; donor F154, 6 day, 1 μM DBT) was 10 ± 0 pg/mL. The “Interleukin 1 beta secreted” value ([2]; donor F154, 6 day, 2.5 μM DBT) was 3 ± 0 pg/mL, the “Interleukin 1 beta secreted” value ([2]; donor F159, 24 h, 0.05 μM DBT) was 438 ± 18 pg/mL and the “Interleukin 1 beta secreted” value ([2]; donor F159, 24 h, 0.1 μM DBT) was 375 ± 28 pg/mL. For the same compound, the “Interleukin 1 beta secreted” value ([2]; donor F159, 24 h, 0.25 μM DBT) was 648 ± 18 pg/mL, the “Interleukin 1 beta secreted” value ([2]; donor F159, 24 h, 0.5 μM DBT) was 620 ± 40 pg/mL and the “Interleukin 1 beta secreted” value ([2]; donor F159, 24 h, 1 μM DBT) was 617 ± 74 pg/mL. For the same compound, the “Interleukin 1 beta secreted” value ([2]; donor F159, 24 h, 2.5 μM DBT) was 87 ± 12 pg/mL, the “Interleukin 1 beta secreted” value ([2]; donor F159, 48 h, 0.05 μM DBT) was 109 ± 93 pg/mL and the “Interleukin 1 beta secreted” value ([2]; donor F159, 48 h, 0.1 μM DBT) was 48 ± 8 pg/mL. The “Interleukin 1 beta secreted” value ([2]; donor F159, 48 h, 0.25 μM DBT) was 141 ± 16 pg/mL, the “Interleukin 1 beta secreted” value ([2]; donor F159, 48 h, 0.5 μM DBT) was 226 ± 16 pg/mL and the “Interleukin 1 beta secreted” value ([2]; donor F159, 48 h, 1 μM DBT) was 311 ± 39 pg/mL. The “Interleukin 1 beta secreted” value ([2]; donor F159, 48 h, 2.5 μM DBT) was 505 ± 54 pg/mL, the “Interleukin 1 beta secreted” value ([2]; donor F159, 48 h, 5 μM DBT) was 192 ± 15 pg/mL and the “Interleukin 1 beta secreted” value ([2]; donor F159, 6 day, 0.05 μM DBT) was 3 ± 2 pg/mL. For the same compound, the “Interleukin 1 beta secreted” value ([2]; donor F159, 6 day, 0.1 μM DBT) was 3 ± 2 pg/mL, the “Interleukin 1 beta secreted” value ([2]; donor F159, 6 day, 0.5 μM DBT) was 5 ± 1 pg/mL and the “Interleukin 1 beta secreted” value ([2]; donor F159, 6 day, 1 μM DBT) was 5 ± 1 pg/mL. For the same compound, the “Interleukin 1 beta secreted” value ([2]; donor F159, 6 day, 2.5 μM DBT) was 7 ± 1 pg/mL, the “Interleukin 1 beta secreted” value ([2]; donor F173, 24 h, 0.05 μM DBT) was 150 ± 26 pg/mL and the “Interleukin 1 beta secreted” value ([2]; donor F173, 24 h, 0.1 μM DBT) was 168 ± 34 pg/mL. The “Interleukin 1 beta secreted” value ([2]; donor F173, 24 h, 0.25 μM DBT) was 146 ± 12 pg/mL, the “Interleukin 1 beta secreted” value ([2]; donor F173, 24 h, 0.5 μM DBT) was 165 ± 13 pg/mL and the “Interleukin 1 beta secreted” value ([2]; donor F173, 24 h, 1 μM DBT) was 632 ± 19 pg/mL. For the same compound, the “Interleukin 1 beta secreted” value ([2]; donor F173, 24 h, 2.5 μM DBT) was 287 ± 22 pg/mL, the “Interleukin 1 beta secreted” value ([2]; donor F173, 24 h, 5 μM DBT) was 140 ± 10 pg/mL and the “Interleukin 1 beta secreted” value ([2]; donor F173, 48 h, 0.05 μM DBT) was 57 ± 35 pg/mL. The “Interleukin 1 beta secreted” value ([2]; donor F173, 48 h, 0.1 μM DBT) was 17 ± 2 pg/mL, the “Interleukin 1 beta secreted” value ([2]; donor F173, 48 h, 0.25 μM DBT) was 42 ± 6 pg/mL and the “Interleukin 1 beta secreted” value ([2]; donor F173, 48 h, 0.5 μM DBT) was 32 ± 1 pg/mL. The “Interleukin 1 beta secreted” value ([2]; donor F173, 48 h, 1 μM DBT) was 160 ± 2 pg/mL, the “Interleukin 1 beta secreted” value ([2]; donor F173, 48 h, 2.5 μM DBT) was 124 ± 3 pg/mL and the “Interleukin 1 beta secreted” value ([2]; donor F173, 48 h, 5 μM DBT) was 63 ± 1 pg/mL. For the same compound, the “average of the maximum fold increase in IL-β secretion” value ([2]; PBMCs+granulocytes, 24 h, across donors) was 3.8 fold, the “fold increase in IL-1β secretion” value ([2]; PBMCs+granulocytes, donor F159, 24 h, 0.25 μM DBT) was 1.9 fold and the “fold increase in IL-1β secretion” value ([2]; PBMCs+granulocytes, donor F159, 24 h, 0.5 μM DBT) was 1.8 fold. The “fold increase in IL-1β secretion” value ([2]; PBMCs+granulocytes, donor F159, 24 h, 1 μM DBT) was 1.8 fold, the “fold increase in IL-1β secretion” value ([2]; PBMCs+granulocytes, donor F159, 48 h, 0.25 μM DBT) was 35 fold and the “fold increase in IL-1β secretion” value ([2]; PBMCs+granulocytes, donor F159, 48 h, 0.5 μM DBT) was 56 fold. For the same compound, the “fold increase in IL-1β secretion” value ([2]; PBMCs+granulocytes, donor F159, 48 h, 1 μM DBT) was 77 fold.
